# Hits are enriched below; roughly 2.1% of the tested compounds scored in any of these assays.
# bovine MsrA act = activators of bovine methionine sulfoxide reductase A; purified bovine MsrA, absorbance read-out; activation, % at 10.6 µM; 360,000 compounds, 0.3% hits; AID 602163; in the data active = activation above about 7.5%;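 note: 0% = vehicle and 100% = reference activator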
# PKA-R2B act = activators of human PKA-R2B complex. P22694+P31323. PKA-R2B holoenzyme dissociation, Cy5-IP20 fluorescence polarization; R2B truncated from residue 108, S112A mutant; 0% DMSO only, 100% 113 µM cGMP. activation, % at 11.4 µM. 340,000 compounds, 0.079% hits;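 active = activation above a cutoff set at the mean over all compounds plus 3 SD, cut at about 18% in these data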;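 note: higher means more holoenzyme dissociation and a rise in polarization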
# Target sequence (P31323 whole entry, looked up, other chains not shown, the tested form may be a part): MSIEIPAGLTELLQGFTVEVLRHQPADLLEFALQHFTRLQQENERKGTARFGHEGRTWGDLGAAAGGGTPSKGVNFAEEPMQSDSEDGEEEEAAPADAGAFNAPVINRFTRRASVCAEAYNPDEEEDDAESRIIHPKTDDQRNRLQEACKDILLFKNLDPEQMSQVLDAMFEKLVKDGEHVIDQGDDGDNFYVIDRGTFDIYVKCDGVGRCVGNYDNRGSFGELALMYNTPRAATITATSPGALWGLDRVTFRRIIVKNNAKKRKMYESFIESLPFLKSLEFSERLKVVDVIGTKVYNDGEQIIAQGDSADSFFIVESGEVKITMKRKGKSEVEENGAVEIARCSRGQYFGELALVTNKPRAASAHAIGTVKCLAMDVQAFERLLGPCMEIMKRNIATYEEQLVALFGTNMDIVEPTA
# MsrA inhibitor = inhibitors of bovine MsrA. purified bovine MsrA, absorbance read-out. inhibition, % at 15.5 µM. 360,000 compounds, 0.75% hits. AID 651718; in the data active = inhibition above about 4.5%;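 note: 0% = vehicle wells with enzyme and 100% = reference inhibitor wells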
# VIM-2 inhibitor = inhibitors of Pseudomonas aeruginosa VIM-2 metallo-beta-lactamase; purified VIM-2, nitrocefin hydrolysis, epi-absorbance fluorescence; inhibition, % at 5.6 µM; 290,000 compounds, 0.89% hits;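 active = inhibition above the mean of all tested compounds plus 3 SD, cutoff set per screening run, cut at about 7.5% in these data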;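 note: red hydrolysis product quenches plate fluorescence so inhibitors raise well fluorescence; 0% = enzyme with DMSO and 100% = DMSO without enzyme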
# PKA-R1A activ = activators of PKA-R1A complex; P00514+P68181; PKA-R1A dissociation, Cy5-IP20 fluorescence polarization; scaled: DMSO 0%, 113 µM cGMP 100%; activation, % at 11.4 µM; 340,000 compounds, 0.083% hits; AID 504707;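 active = percent activation above the mean of all tested compounds plus 3 SD, cut at about 19% in these data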;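 note: higher means more PKAc released from R1A so a rise in polarization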
# IMP-1 inhibitor = inhibitors of Pseudomonas aeruginosa IMP-1 metallo-beta-lactamase; 290,000 compounds, 0.45% hits; inhibition, % at 5.6 µM; purified IMP-1, nitrocefin hydrolysis, epi-absorbance fluorescence; AID 1556;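 active = inhibition above the mean plus 3 SD of all compounds in the same screening run, cut at about 4.5% in these data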;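 note: 0% = IMP-1 with DMSO and 100% = DMSO wells lacking enzyme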
#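 Material – recombinant IMP-1 enzyme, purified · Amount – IMP-1 0.2 nM before substrate addition · Medium – HEPES buffer pH 7.1 with ZnSO4 and Brij 35 · Timing – 25 °C, 15 min preincubation, 25 min reaction · Measured by – plate fluorescence quenching by hydrolysis product, ex 480/em 530 nm · Read-out – percent enzyme inhibition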
# * marks the source's active call; other numbers are inactive results; / = no result shown.
SMILES,bovine MsrA act,PKA-R2B act,MsrA inhibitor,VIM-2 inhibitor,PKA-R1A activ,IMP-1 inhibitor
O=C(O)c1cccnc1SC1CC(=O)N(c2ccccc2)C1=O (stereo unspecified),-3.9,-12.2,-1.1,-0.6,7.6,5.2*
Cc1cccc(N2C(=O)c3cccc4c(N(C)CCO)ccc(c34)C2=O)c1,-2.1,-6.2,/,4.2,7.9,5.1*
CC(=O)NCCNc1nc2cc(-c3cc(F)ccc3C)sc2c(=O)n1C,-3.9,/,0.3,/,/,/
O=[N+]([O-])c1ccc2cc[nH]c2c1,-3.8,-6.5,3.3,/,6.1,/
Cn1nc(-c2ccc(C(=O)NCCO)cc2)c2ccccc2c1=O,-2.9,1.5,1.7,10.0*,-2.4,-1.4
O=C(NC(=S)Nc1nc(-c2ccc([N+](=O)[O-])cc2)cs1)c1ccco1,4.1,-5.6,0.5,-4.9,-12.3,62.5*
C=CCC(NC(C)c1ccccc1)c1ccco1 (stereo unspecified),-14.7,2.8,-0.8,1.5,4.9,8.4*
O=C(NC1CCCC1)C(c1ccncc1)N(C(=O)c1ccco1)c1ccc(F)c(Cl)c1 (stereo unspecified),-5.0,1.6,0.6,-2.8,-3.9,-1.2
O=[N+]([O-])c1cc(Br)c(O)c(/C=N/Nc2nnnn2-c2cccc3ccccc23)c1,-4.4,0.7,2.9,-2.9,-5.0,4.8*
O=C(COc1ccc2c3c(c(=O)oc2c1)CCC3)NCC1CCC(C(=O)O)CC1 (stereo unspecified),-3.7,-3.6,1.3,6.8,-12.3,0.3
Cc1noc(C)c1COc1cccc(C(=O)N(C)Cc2nc3ccccc3c(=O)[nH]2)c1,-2.5,11.6,-0.4,/,3.0,/
CC1(C)C=C(c2ccc(C=O)s2)CC(C)(C)N1,0.7,2.3,2.3,-0.6,-18.5,-3.4
COc1cc(/C=C/C(=O)O)ccc1OS(=O)(=O)c1c(C)cc(C)cc1C,-4.3,-0.5,-0.1,/,-19.2,/
CCCCSc1nc(N)nc2c1ncn2C1OC(CO)C(O)C1O (stereo unspecified),-2.5,/,0.4,/,/,/
COc1ccc(CNC(=O)C[C@H]2C(=O)N(CCc3ccccc3)C[C@@H]2Cc2ccccc2)cc1,-1.8,-2.8,0.9,-1.2,-6.4,-4.3
O=c1[nH]c2ccccc2c2nc3ccccn3c12,-0.9,-2.4,2.6,3.0,2.4,-2.4
O=C(COc1ccc2c3c(c(=O)oc2c1)CCC3)N1CCN(c2ccc(F)cc2)CC1,-3.7,-4.6,0.6,9.1*,-5.0,-2.5
Cc1cccc(NC(=O)CNC(=O)[C@@H](Cc2ccccc2)NC(=O)[C@H]2O[C@@H](n3ccc(N)nc3=O)[C@H](O)[C@@H]2O)c1C,/,/,1.1,/,/,/
COc1ccc(CCN(C)C(=O)Cc2ccc(-c3ccccc3)cc2)cc1OC,-5.5,5.7,-0.5,-2.0,2.1,8.5*
CCSc1ncc(Cl)c(C(=O)Nc2ccc(S(N)(=O)=O)cc2)n1,-1.4,3.1,1.9,8.6*,4.7,0.4
CCNC(=O)O/N=C(\C)c1sc(-c2ccc(Cl)cc2)nc1C,-4.4,-2.0,4.6*,-3.0,14.2,-1.8
COc1ccc(-c2cc(C(=O)Nc3ccccc3SC)no2)cc1,-1.7,-1.0,-0.7,-0.5,6.2,-1.5
CCCn1nc(C(=O)OCC(=O)c2c(N)n(C)c(=O)n(C)c2=O)c2ccccc2c1=O,-2.2,-7.5,1.1,11.4*,-7.1,-3.3
COc1cccc2c1-c1c(O)cccc1C2=O,-5.5,3.1,0.4,11.3*,-5.8,-0.7
CC1=CC2C(C3C=CC2(C)C(=O)C3(C)O)C(C)(O)C1=O (stereo unspecified),-3.4,-2.0,-0.7,/,3.2,/
SMILES,bovine MsrA act,PKA-R2B act,MsrA inhibitor,VIM-2 inhibitor,PKA-R1A activ,IMP-1 inhibitor
COc1ccc2c(c1OC)C(=O)OC2,-11.3,0.9,0.4,0.3,-5.9,-0.2
Cn1cc(/C=C2\SC(=S)N(N3CCOCC3)C2=O)c2ccccc21,-11.1,15.3,0.1,-1.6,-4.3,4.8*
O=C(Nc1ccc(O)cc1)c1cc2ccccc2c(=O)s1,1.1,0.4,4.7*,-1.4,4.5,-1.3
Cc1ccc(CSc2ccc3nnc(-c4cccnc4)n3n2)cc1,0.5,-5.8,-0.4,1.6,-4.2,-3.3
O=C(/C=C/c1ccc2c(c1)OCO2)N1CCN(c2n[nH]c(=O)[nH]c2=O)CC1,0.0,-3.5,4.6*,-0.6,-4.0,-0.9
O=C(NCCCn1ccnc1)C(=O)NCC1OCCN1S(=O)(=O)c1ccc2c(c1)OCCO2 (stereo unspecified),-0.1,3.2,1.2,1.0,0.3,5.1*
C[C@@H]1CN([C@@H](C)CO)C(=O)c2cc(Br)cnc2O[C@@H]1CN(C)Cc1ccccn1,/,/,-0.1,/,/,/
C=CCN(C(=O)Cc1cccs1)c1nc(-c2ccc(S(C)(=O)=O)cc2)cs1,-5.1,-0.8,0.1,0.9,-11.2,5.3*
N#Cc1sc2nc3c(cc2c1N)CCCC3,-3.5,-2.8,0.8,-1.0,-2.3,16.6*
NC(=O)C1CCN(C(=O)COc2ccc3c4c(c(=O)oc3c2)CCCC4)CC1,4.6,-1.1,1.1,11.2*,-4.4,-0.5
COc1ccc(OCCNc2cc(N3CCCCC3)ccc2[N+](=O)[O-])cc1,-4.8,-3.0,-0.6,-0.8,-4.2,-1.6
Cc1csc(-c2cc(C(=O)NCc3ccc(F)cc3)n[nH]2)c1,-1.6,/,-0.5,/,/,/
CC(OC(=O)CCC(=O)c1cccs1)C(=O)Nc1ccc(Cl)cn1 (stereo unspecified),-1.2,0.2,0.4,-1.5,-6.7,-3.5
NC(=O)c1cccc2ccccc12,-3.0,-1.9,0.2,-2.6,-7.4,-1.4
C#CCOCCOCCOCCNc1nc(N2CCN(C(=O)[C@H](CCC(=O)O)n3cc(C(N)CC(C)C)nn3)CC2)nc(N2CCN(C(=O)[C@H](Cc3ccc(O)cc3)n3cc(C(N)CC(C)C)nn3)CC2)n1 (stereo partly specified),-0.8,1.7,/,-1.5,-5.6,-2.8
C/C(O)=c1/c(=O)nc2cccc3c2=c1c1ccccc1c3=O,-8.1,-6.0,0.6,10.2*,-13.8,3.8
O=C(Nc1ccc(Cl)c(C(F)(F)F)c1)C1CCCN(S(=O)(=O)c2cnc[nH]2)C1 (stereo unspecified),-1.1,0.8,-0.2,-1.6,-3.5,6.6*
Cc1nc(NCCc2ccc(S(N)(=O)=O)cc2)c2c3c(sc2n1)CCC3,-3.6,7.1,1.8,7.9*,-7.8,-3.2
CC1(C(=O)NCCC(F)(F)F)Cc2c(-c3ccccc3)ccnc2O1 (stereo unspecified),-0.4,/,0.3,/,/,/
N#CCCN1CCCc2cc(N=Nc3ccc(C(F)(F)F)cc3)ccc21,-4.2,/,0.2,-0.8,/,-1.1
CC(Oc1ccc(Cl)cc1Cl)C(=O)NCCN1CCOCC1 (stereo unspecified),-2.0,3.1,1.0,-3.9,-5.1,-0.2
O=c1ccc2ccccc2c2ccccc12,-16.2,/,0.7,/,/,/
Cc1ccc(-n2c(SCC(=O)N3CCCCC3)nc(O)c(Cc3ccccc3)c2=O)cc1,-0.6,-7.0,0.6,-1.2,-12.1,9.3*
O=Cc1ccc(-c2ccc([N+](=O)[O-])cc2Cl)o1,3.4,7.5,5.5*,0.3,-8.2,-2.6
